The results in this text go back to the array DNA melting data of Ke et al. (doi:10.1101/2024.01.08.574731).

Data set [1] in a line: melting temperature; fluorescence melt of hairpins on a sequencing array, two-state fit, raised by 9.35 °C to match UV melts. As to conditions: sodium 0.088 M. The essentials:
(§1)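 Cy3 signals were normalised both to pre-quench Cy3 and to control constructs. They came from library hairpins carrying annealed Cy3 and quencher oligos on a sequenced MiSeq flow cell, imaged in 50 mM Na-HEPES pH 8.0, 25 mM NaCl, in 2.5 °C steps up to 60 °C. Bootstrapped two-state fits gave melting temperature and folding enthalpy, and four replicates were combined by inverse variance. Fitted temperatures were then raised by 9.35 °C to match UV melts.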

Data set [2] is described as follows: folding enthalpy; higher = less favourable; fluorescence melt of hairpins on a sequencing array, two-state fit. As to conditions: sodium 0.088 M. Summed up: as §1

GCTCCGCGAAAGCGAGGC ((..(((....)))..)): the Tm in data set [1] is 55.6 °C. In addition, in data set [2], the folding enthalpy was -14.4 kcal/mol.
Turning to GCACCAGCGAAAGCTTGC (((..(((....)))))), the Tm in data set [1] amounted to 38.1 °C. Further, in data set [2], the folding enthalpy was -11.8 kcal/mol.
For GTGTTGGGAAACCAACAC (((((((....))))))), in that order: 63.5 °C and -43.1 kcal/mol.
For GATCGCGCGAAAGCGATC (((..(((....)))))), in data set [1], the Tm was determined as 60.1 °C. Further, the folding enthalpy in data set [2] is -25.8 kcal/mol.
For the sequence GCCATGCGAAAGCTTTGC ((.(.((....)).).)), the Tm in data set [1] was found to be 36.1 °C. Also, the folding enthalpy in data set [2] was -11.7 kcal/mol.
As to GCGGTGATCCGC ((((....)))), the Tm in data set [1] stood at 54.8 °C. For the same sequence, the folding enthalpy in data set [2] was -28.1 kcal/mol.
For GTGTTATCGAAAGATCAC (((..(((....)))))), in that order: 33.8 °C and -27.6 kcal/mol.
The matching figures for GTCACTGGAAACAGCGAC (((.(((....))).))): 47.2 °C and -35.2 kcal/mol.
For the sequence GATCTCCTGAGAGATC ((((((....)))))), the Tm in data set [1] amounted to 53.2 °C. Also, the folding enthalpy in data set [2] was -39 kcal/mol.
The matching figures for GAGTATGGAAACACACTC ((((.((....)).)))): 31.7 °C and -24.9 kcal/mol.
On to TTGCAGAAATGCAA (((((....))))), for which the Tm in data set [1] is 42.3 °C. Further, the folding enthalpy in data set [2] was -20.8 kcal/mol.
For GCGATGCGAAAGCCCCGC (((..((....))..))), in that order: 43.9 °C and -20.5 kcal/mol.
As to GTTGTAGGAAACTATGAC ((..(((....)))..)), the Tm in data set [1] was 26.6 °C. In data set [2], the folding enthalpy is -14.1 kcal/mol.
As for CTGAAGAAATTCAG (((((....))))), in data set [1], the Tm was 33.4 °C. The folding enthalpy in data set [2] is -12.5 kcal/mol.
As for GCTAGGCGAAAGCCAAGC (((.(((....))).))), the Tm in data set [1] is 56.1 °C. Also, the folding enthalpy in data set [2] is -40 kcal/mol.
GTAGCCGGAAACGGTTAC (((.(((....))).))): in data set [1], the Tm turned out to be 51.3 °C. Besides, the folding enthalpy in data set [2] is -37.7 kcal/mol.
On to GATCTTCCCTAAGATC ((((((....)))))), for which the Tm in data set [1] was determined as 43.3 °C. Also, the folding enthalpy in data set [2] is -31.1 kcal/mol.
For GCGTATTGACGC ((((....)))), in that order: 52.9 °C and -13.1 kcal/mol.
The matching figures for GAGGGGCGAAAGCCTCTC (((.(((....))).))): 58 °C and -23.3 kcal/mol.
Take GACACGGGAAACCGCATC ((..(((....)))..)): in data set [1], the Tm was found to be 20.4 °C. Besides, in data set [2], the folding enthalpy was -11.1 kcal/mol.
Consider GATCACGGGCGTGATC ((((((....)))))), for which, in data set [1], the Tm is 57.8 °C. Besides, the folding enthalpy in data set [2] was -40.4 kcal/mol.
In the case of GCGGGGCGAAAGCTCAGC ((.(.((....)).).)), the Tm in data set [1] was 60.1 °C. The folding enthalpy in data set [2] is -23.7 kcal/mol.
The matching figures for GCTACCGGAAACGGTAAC (.(((((....))))).): 37.2 °C and -12.9 kcal/mol.
The matching figures for GCGCCGTCGAAAGACCGC (((..(((....)))))): 50.8 °C and -23.1 kcal/mol.
The matching figures for GTGCCAGCGAAAGCTCAC (((..(((....)))))): 52.6 °C and -6.66 kcal/mol.
With GCGAGCGGAAACGCCCGC (((.(((....))).))), in data set [1], the Tm turned out to be 58.4 °C. Further, the folding enthalpy in data set [2] is -35.4 kcal/mol.
For GCAACCGAAAGGTCTGC ((((((....))).))), in that order: 47.6 °C and -22.7 kcal/mol.
For GATCTCGCTAGAGATC ((((((....)))))), in that order: 67.6 °C and -43.5 kcal/mol.
For GCCTCGGCGAAAGCCGGC (((..(((....)))))), in that order: 54.4 °C and -4.13 kcal/mol.
With GATCCGAAGCGGATC ((((((...)))))), the Tm in data set [1] is 55.4 °C. In addition, in data set [2], the folding enthalpy is -37 kcal/mol.
For the sequence CGGCACGGAAACGTACCG (((.(((....))).))), the Tm in data set [1] was 50.4 °C. The folding enthalpy in data set [2] was -30.5 kcal/mol.
For GTCTGCTCGAAAGAGGAC (((..(((....)))))), in that order: 31.3 °C and -18.1 kcal/mol.
On to GTAACGGAAACGTTAC ((((((....)))))), for which the Tm in data set [1] was found to be 56.3 °C. Besides, in data set [2], the folding enthalpy is -40.2 kcal/mol.
For GTTGGTGGAAACACTAAC (((.(((....))).))), in that order: 45 °C and -29.6 kcal/mol.
As for GTAACGGGAAACCGTTGC (.(((((....))))).), in data set [1], the Tm is 52 °C. In addition, the folding enthalpy in data set [2] is -21.2 kcal/mol.
For GCGATTGCTCGC ((((....)))), in that order: 52.5 °C and -14.3 kcal/mol.
As to GCCCGCTCGAAAGAGGGC (((..(((....)))))), in data set [1], the Tm is 54.6 °C. Also, the folding enthalpy in data set [2] was -40.6 kcal/mol.
